Assay results as given in publication PMC3776982 (British Journal of Cancer, 2013).
Where two headings read alike, the source gives them in different places.

Tests used:
breast cancer = conditions: 10 mg everolimus daily, patients with breast cancer; ref Ellard et al, 2009; cited from earlier work
[1] = test system: small-cell lung cancer (SCLC); experiment: Tumour response by phospho-Akt and phospho-S6 expression; assay type: in vivo, human; conditions: everolimus + paclitaxel
How it was run: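 Pretreatment tumour specimens were formalin-fixed and paraffin-embedded, cut into 4 μm sections, deparaffinised in xylene and rehydrated. Sections were immunostained on an autostainer with polymer detection, using rabbit monoclonal phospho-Akt (Ser473) at 1:80 and phospho-S6 (Ser235/236) at 1:200. Tumour response was assessed every two cycles by RECIST 1.1.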

[2] = test system: small-cell lung cancer (SCLC); experiment: Tumour response according to RECIST version 1.1; assay type: in vivo, human; conditions: + paclitaxel
[3] = Everolimus pharmacokinetics in whole blood; assay type: in vivo, human
How it was run: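 Samples were taken from six expansion-cohort patients at the MTD with paclitaxel, 10 per patient. Post-dose samples were drawn at 1, 2, 4, 6, 12 and 24 h on day 1 of cycle 2. Everolimus was quantified in whole blood by LC-MS/MS after protein precipitation.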

[4] = test system: previously treated SCLC patients; assay type: in vivo, human
How it was run: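 Open-label 3-level escalation of oral daily everolimus (2.5→5→10 mg) with fixed paclitaxel 175 mg m−2 every 3 weeks; up to six patients per level, no intrapatient escalation. DLT was assessed in cycle 1 and defined as: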

[5] = test system: previously treated SCLC patients; experiment: Adverse events; assay type: in vivo, human
How it was run: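 Toxicities graded by CTCAE v3.0 in adults with SCLC that had progressed after ≥2 prior chemotherapy regimens, including a platinum one. Paclitaxel 175 mg m−2 was given as a 3-h IV infusion every 3 weeks. Everolimus was given orally once daily (2.5, 5 or 10 mg) over 21-day courses. Patients were assessed weekly during cycle 1, then every 3 weeks.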

[6] = all everolimus doses (n=20), any grade, + 3-weekly paclitaxel 175 mg m^−2
[7] = everolimus 2.5 mg daily (n=6), grade 1/2, + 3-weekly paclitaxel 175 mg m^−2
[8] = everolimus 2.5 mg daily (n=6), grade 3/4, + 3-weekly paclitaxel 175 mg m^−2
[9] = everolimus 5 mg daily (n=11), grade 1/2, + 3-weekly paclitaxel 175 mg m^−2
[10] = everolimus 10 mg daily (n=3), grade 1/2, + 3-weekly paclitaxel 175 mg m^−2
[11] = everolimus 10 mg daily (n=3), grade 3/4, + 3-weekly paclitaxel 175 mg m^−2

Structure (SMILES): CO[C@H]1C[C@@H]2CC[C@@H](C)[C@@](O)(O2)C(=O)C(=O)N2CCCC[C@H]2C(=O)O[C@H]([C@H](C)C[C@@H]2CC[C@@H](OCCO)[C@H](OC)C2)CC(=O)[C@H](C)/C=C(\C)[C@@H](O)[C@@H](OC)C(=O)[C@H](C)C[C@H](C)/C=C/C=C/C=C/1C [everolimus]
- Response rate (breast cancer): 12%
- Response in phospho-S6-negative group (responders/patients) [1]: 1/3
- Response in phospho-S6-positive group (responders/patients) [1]: 1/3
- Objective responses in patients with phospho-Akt-negative tumours ([1]; four patients): two objective responses
- Objective response in phospho-Akt-positive patients ([1]; two patients (one stable and one progressive disease)): No objective response
- Objective response rate ([2]; dose level 1 (everolimus 2.5 mg daily), one out of 6 patients): 17%
- Objective response rate ([2]; dose level 2 (everolimus 5 mg daily), 2 out of 10 patients): 20%
- Objective response rate ([2]; dose level 3 (everolimus 10 mg daily), 2 out of 3 patients): 67%
- Interpatient coefficient of variation of pharmacokinetic parameters ([3]; all parameters except Cmin, everolimus 5 mg daily with paclitaxel): less than 40%
- Interpatient coefficient of variation of Cmin ([3]; everolimus 5 mg daily with paclitaxel): 52%
- AUC(0-t) ([3]; human, whole blood, po, 5 mg): 284 ng·h/mL
- Cmax ([3]; human, whole blood, po, 5 mg): 24.4 ng/mL
- Tmax ([3]; human, whole blood, po, 5 mg): 0.98 to 6.02 h
- Dose-limiting toxicity, cycle 1: Hyperglycemia (number of patients) [4, 6]: 1
- Dose-limiting toxicity, cycle 1: Thrombocytopenia (number of patients) [4, 6]: 2
- Patients who experienced DLT in cycle 1 ([4]; dose level 1 (everolimus 2.5 mg daily), six patients, + 3-weekly paclitaxel 175 mg m^−2): None
- Dose-limiting toxicity, cycle 1: Hyperglycemia (number of patients) [4, 7]: 0
- Dose-limiting toxicity, cycle 1: Thrombocytopenia (number of patients) [4, 7]: 0
- Dose-limiting toxicity, cycle 1: Hyperglycemia (number of patients) [4, 8]: 0
- Dose-limiting toxicity, cycle 1: Thrombocytopenia (number of patients) [4, 8]: 0
- Dose-limiting toxicity, cycle 1: Hyperglycemia (number of patients) [4, 9]: 0
- Dose-limiting toxicity, cycle 1: Thrombocytopenia (number of patients) [4, 9]: 0
- Dose-limiting toxicity, cycle 1: Hyperglycemia (number of patients) ([4]; everolimus 5 mg daily (n=11), grade 3/4, + 3-weekly paclitaxel 175 mg m^−2): 0
- Dose-limiting toxicity, cycle 1: Hyperglycemia (number of patients) [4, 10]: 0
- Dose-limiting toxicity, cycle 1: Thrombocytopenia (number of patients) [4, 10]: 0
- Dose-limiting toxicity, cycle 1: Hyperglycemia (number of patients) [4, 11]: 1
- Dose-limiting toxicity, cycle 1: Thrombocytopenia (number of patients) [4, 11]: 1
- MTD and recommended phase-2 dose (dose level) ([4]; level 2 = everolimus 5 mg daily + 3-weekly paclitaxel 175 mg m^−2): level 2
- Maximum tolerated dose (MTD) of everolimus ([4]; once daily, in combination with paclitaxel 175 mg m^−2 every 3 weeks): 5 mg
- ALT increased (number of patients with adverse event) [5, 6]: 6
- AST increased (number of patients with adverse event) [5, 6]: 6
- Anorexia (number of patients with adverse event) [5, 6]: 6
- Diarrhoea (number of patients with adverse event) [5, 6]: 3
- Febrile neutropenia (number of patients with adverse event) [5, 6]: 1
- Itching (number of patients with adverse event) [5, 6]: 4
- Leukopenia (number of patients with adverse event) [5, 6]: 15
- Neutropenia (number of patients with adverse event) [5, 6]: 16
- Pain (number of patients with adverse event) [5, 6]: 10
- Pneumonitis (number of patients with adverse event) [5, 6]: 1
- Stomatitis (number of patients with adverse event) [5, 6]: 8
- ALT increased (number of patients with adverse event) [5, 7]: 1
- AST increased (number of patients with adverse event) [5, 7]: 1
- Anaemia (number of patients with adverse event) [5, 7]: 5
- Anorexia (number of patients with adverse event) [5, 7]: 2
- Diarrhoea (number of patients with adverse event) [5, 7]: 0
- Febrile neutropenia (number of patients with adverse event) [5, 7]: 0
- Hyperglycemia (number of patients with adverse event) [5, 7]: 6
- Hypertriglycemia (number of patients with adverse event) [5, 7]: 3
- Itching (number of patients with adverse event) [5, 7]: 0
- Leukopenia (number of patients with adverse event) [5, 7]: 4
- Neuropathy (number of patients with adverse event) [5, 7]: 1
- Neutropenia (number of patients with adverse event) [5, 7]: 3
- Pain (number of patients with adverse event) [5, 7]: 2
- Pneumonitis (number of patients with adverse event) [5, 7]: 0
- Stomatitis (number of patients with adverse event) [5, 7]: 2
- Thrombocytopenia (number of patients with adverse event) [5, 7]: 2
- Vomiting (number of patients with adverse event) [5, 7]: 0
- ALT increased (number of patients with adverse event) [5, 8]: 0
- AST increased (number of patients with adverse event) [5, 8]: 0
- Anaemia (number of patients with adverse event) [5, 8]: 0
- Anorexia (number of patients with adverse event) [5, 8]: 0
- Diarrhoea (number of patients with adverse event) [5, 8]: 0
- Febrile neutropenia (number of patients with adverse event) [5, 8]: 0
- Hyperglycemia (number of patients with adverse event) [5, 8]: 0
- Hypertriglycemia (number of patients with adverse event) [5, 8]: 0
- Itching (number of patients with adverse event) [5, 8]: 0
- Leukopenia (number of patients with adverse event) [5, 8]: 1
- Neuropathy (number of patients with adverse event) [5, 8]: 0
- Neutropenia (number of patients with adverse event) [5, 8]: 1
- Pain (number of patients with adverse event) [5, 8]: 0
- Pneumonitis (number of patients with adverse event) [5, 8]: 0
